# Screens from PubChem.
# S100A4 MyoIIA: blocks human S100A4 binding to myosin IIA peptide; P26447; S100A4/TAMRA-MyoIIA peptide fluorescence polarization; inhibition, % at 10.7 µM; 360,000 tested, 0.14% active;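 active = mean inhibition of at least 70% across replicates, with every replicate also reaching that level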
#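 Assay system: human S100A4 monomer with TAMRA-labelled myosin IIA peptide / Buffer or medium: Calcium-containing HEPES buffer, pH 7.2 / Reagent: TAMRA-labelled myosin IIA heavy-chain peptide probe, 5 nM / Compound: one dose per compound / Timing: polarization read 5 min after assay mix addition, stable 5–60 min / Benchmarks: neutral control DMSO, positive control TFP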
# rRNA inh HTS: selective bacterial rRNA inhibition in E. coli | E. coli WT GFP vs humanized-ribosome RFP mutants, fluorescence, 24 h; active compounds read low; DMSO median 0, no signal -100 | GFP signal change (wild-type ribosome), % (no concentration beside the values) | 350,000 tested, 1.6% active;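 active = significant combined selectivity score with lowered wild-type GFP, culture density cut under 30%, mutant RFP and density less affected; inactive = any of these conditions unmet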
# CFTR F508del cor: CFTR F508del correction in bronchial cells; CFBE cells, YFP halide quenching; stimulated with forskolin plus potentiator P3; % fluorescence drop versus neutral controls; activity (quench increase), % at 7.58 µM; 350,000 tested, 0.36% active; AID 720511;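 active = mean added fluorescence quench of at least 8% versus neutral control, with both replicates also reaching 8%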;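 also: cells transiently co-express mutant CFTR-F508del with the halide-sensitive YFP; corrector assay measuring rescue of mutant channel to the surface after 24 h compound exposure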
# SIRT5 inh: blocks human SIRT5 desuccinylation of peptide | Q9NXA8 | Purified SirT5, succinyl-peptide AMC, trypsin-coupled fluorescence | inhibition, % at 15 µM | 330,000 tested, 1.1% active | AID 652115; in the data active = inhibition above about 15%
# ERAP1 HTS inh: ERAP1 (human) enzyme inhibition; recombinant ERAP1, Leu-AMC fluorescence, 60 min; inhibition, % at 10.7 µM; 340,000 tested, 0.15% active;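 active = mean replicate inhibition of at least 30%, or all replicates individually reaching that 30% level; inactive = mean below 30% and not every replicate reaching it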
# Target sequence (Q9NZ08 whole entry, looked up): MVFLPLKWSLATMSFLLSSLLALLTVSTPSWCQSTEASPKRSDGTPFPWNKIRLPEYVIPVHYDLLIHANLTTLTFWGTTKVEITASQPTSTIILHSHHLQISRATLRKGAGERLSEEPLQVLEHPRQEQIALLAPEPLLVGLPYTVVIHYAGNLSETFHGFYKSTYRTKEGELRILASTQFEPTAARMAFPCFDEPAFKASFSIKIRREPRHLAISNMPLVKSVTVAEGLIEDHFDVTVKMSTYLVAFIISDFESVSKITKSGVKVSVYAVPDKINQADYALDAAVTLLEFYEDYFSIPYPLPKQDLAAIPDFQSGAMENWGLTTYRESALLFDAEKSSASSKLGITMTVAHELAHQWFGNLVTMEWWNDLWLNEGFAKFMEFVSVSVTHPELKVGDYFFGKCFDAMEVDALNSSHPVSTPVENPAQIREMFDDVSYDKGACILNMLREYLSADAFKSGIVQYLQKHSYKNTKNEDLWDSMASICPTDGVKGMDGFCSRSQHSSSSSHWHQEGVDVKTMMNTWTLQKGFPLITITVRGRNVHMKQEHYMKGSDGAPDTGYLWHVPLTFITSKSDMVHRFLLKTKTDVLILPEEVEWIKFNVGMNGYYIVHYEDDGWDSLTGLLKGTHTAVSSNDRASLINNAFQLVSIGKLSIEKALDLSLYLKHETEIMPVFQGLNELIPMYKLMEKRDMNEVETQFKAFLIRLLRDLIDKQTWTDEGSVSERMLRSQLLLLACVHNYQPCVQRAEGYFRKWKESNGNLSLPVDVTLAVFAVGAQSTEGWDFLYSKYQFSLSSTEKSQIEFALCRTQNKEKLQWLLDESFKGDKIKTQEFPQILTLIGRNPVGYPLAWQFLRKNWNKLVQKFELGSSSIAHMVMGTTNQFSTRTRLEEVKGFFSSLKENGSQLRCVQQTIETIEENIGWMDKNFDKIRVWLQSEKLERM
# Numbers stand for hits; 0 = inactive; - = no result given. An excerpt weighted towards active compounds, which were near 3.1% of everything screened.
SMILES,S100A4 MyoIIA,rRNA inh HTS,CFTR F508del cor,SIRT5 inh,ERAP1 HTS inh
Cc1[nH]c(=S)c(C#N)c(-c2ccccc2)c1C(=O)Nc1ccccc1,0,0,-,0,0
C[C@@H]1CN([C@@H](C)CO)S(=O)(=O)c2ccc(-c3cccc(C#N)c3)cc2O[C@@H]1CN(C)C(=O)Nc1cc(F)ccc1F,0,0,0,0,0
Cc1noc(C)c1NC(=O)Nc1ccc2c(c1)C(=O)N([C@@H](C)CO)C[C@@H](C)[C@H](CN(C)C(=O)CCCN(C)C)OCCCC[C@H](C)O2,0,0,0,0,0
Cc1ccccc1NS(=O)(=O)c1ccc(C(=O)OCC(=O)NCC(C)C)cc1,0,0,0,0,0
CCOC(=O)N1CCN(C(=O)c2cc3c(-c4cccc(OC)c4)nn(C)c3s2)CC1,0,-28.6,0,0,0
CCCC(NC(=O)CCc1c(C)c2cc3c(-c4ccccc4)coc3cc2oc1=O)C(=O)O (stereo unspecified),0,-34,0,0,0
COc1ccc(C2SCC(=O)N2CC23CC4CC(CC(C4)C2)C3)cc1 (stereo unspecified),0,-24.9,0,0,0
COc1ccc(CN(C)C[C@@H]2Oc3ccc(NC(=O)Nc4ccc5c(c4)OCO5)cc3C(=O)N([C@@H](C)CO)C[C@@H]2C)cc1,0,0,0,0,0
C[C@@H]1CN([C@H](C)CO)C(=O)c2cccc(NS(=O)(=O)c3ccc(Cl)cc3)c2O[C@@H]1CN(C)Cc1ccc2c(c1)OCO2,0,0,0,0,0
CCCNC(=O)N1CC(=O)N2[C@H](C1)[C@H](c1ccc(-c3ccc(C)cc3)cc1)[C@@H]2CO,0,0,0,0,0
CCc1c(C)nn(C(=O)/C(C#N)=C\N(C)C)c1C,0,0,0,16,-
O=C(O)CCNC(=O)OCC1c2ccccc2-c2ccccc21,0,0,0,0,0
C[C@@H]1CN([C@@H](C)CO)C(=O)c2cc(C#CC3CCCCC3)cnc2O[C@@H]1CN(C)S(=O)(=O)c1cccc(F)c1,0,0,0,18,0
C[C@H]1CN([C@@H](C)CO)C(=O)Cc2cc(NC(=O)C3CCCCC3)ccc2O[C@@H]1CN(C)C(=O)Nc1cccc2ccccc12,0,0,0,0,0
COC(=O)c1ccc(/C=C/c2c(-c3ccc(OC)cc3)oc3ccc(N4CCOCC4)cc23)cc1,0,0,9.6,0,0
CCOC1=C2CN(S(=O)(=O)c3ccc(C)cc3)CC[C@@H]2N(S(=O)(=O)c2ccc(C)cc2)[C@H](c2ccccc2)C1,0,0,12,-,0
C[C@]12c3[nH]c4ccc(Cl)cc4c3CCN1C(=O)[C@@H](CC(=O)NCc1ccco1)C[C@@H]2C(=O)N1CCOCC1,0,-23,0,0,-
Cc1[nH]c2ccccc2c1C(=O)CN1C(=O)C(=O)N(Cc2ccco2)C1=O,0,0,0,0,33
COc1ccc(CN2C(=O)C3C4C=CC(C4)C3C2=O)cc1 (stereo unspecified),0,0,0,0,0
O=C(C[C@H]1CC[C@H]2[C@@H](COC[C@H](O)CN2C(=O)Nc2ccc(F)cc2)O1)NCCc1ccccc1,0,0,0,0,0
COc1ccc2c3c([nH]c2c1)[C@H](CO)N(C(=O)c1ccc(F)cc1)CC31CCN(C(=O)CC2CC2)CC1,-,0,0,-,-
O=C1c2ccccc2C(=O)N1Cc1ccccn1,0,0,0,0,0
O=c1[nH]c(=O)c2[nH]c(=S)[nH]c2[nH]1,0,0,0,-,49.8
O=C(Cc1cccc(NC(=O)C2CCN(C(=O)C3CCCC3)CC2)c1)Nc1cccc(C(=O)N2CCCC2)c1,0,-20.9,0,-,-
O=C(N[C@@H]1CC[C@@H](CC(=O)N2CCOCC2)O[C@H]1CO)c1ccccn1,0,0,0,0,0
SMILES,S100A4 MyoIIA,rRNA inh HTS,CFTR F508del cor,SIRT5 inh,ERAP1 HTS inh
CCN(Cc1ccccc1)S(=O)(=O)c1ccc2c(c1)NC(=O)CC(=O)N2,0,0,0,0,0
Cc1ccccc1CN1C(=O)c2ccccc2Sc2ccc(C(=O)NCCN3CCOCC3)cc21,0,0,0,0,0
CO[C@@H](CN(C)Cc1cc(F)ccc1F)[C@@H](C)CN([C@H](C)CO)S(=O)(=O)c1ccc(C)cc1,0,0,0,0,0
C[C@H]1CN([C@@H](C)CO)C(=O)c2cccc(NC(=O)c3ccncc3)c2O[C@H]1CN(C)Cc1ccccc1,0,0,0,0,0
C[C@H]1CN([C@@H](C)CO)C(=O)c2cc(-c3cccnc3)cnc2O[C@H]1CN(C)C(=O)C1CCCCC1,-,0,0,-,-
O=C(C[C@@H]1C=C[C@@H](NC(=O)NC2CCCCC2)[C@@H](CO)O1)NCc1ccc(Cl)cc1,0,0,0,0,0
C[C@@H]1CN([C@@H](C)CO)S(=O)(=O)c2ccc(C#Cc3ccccc3)cc2O[C@H]1CN(C)C(=O)C1CC1,0,0,0,20,0
Nc1cccc2c(O)cccc12,0,-28,0,0,0
CCN(Cc1ccccc1)S(=O)(=O)c1ccc2c(c1)NC(=O)CS2,0,-35.4,0,0,0
O=[N+]([O-])c1ccc(O)c(C(C#Cc2ccccc2)N2CCOCC2)c1 (stereo unspecified),0,-32,0,0,0
COc1ccc(Cl)cc1C(=O)NNC(=O)CCNS(=O)(=O)c1ccccc1,0,0,10.0,0,0
COc1cc(C(=O)Nc2ccc3c(c2)CCN3C(C)=O)cc(OC)c1OC,0,0,12,0,0
CCC1Nc2ncnc(N3CCc4ccccc4C3)c2N(Cc2ccc(Cl)cc2)C1=O (stereo unspecified),0,-17,0,0,0
O=C(NC[C@H]1CC[C@H]2[C@H](CN2C(=O)C2CC2)O1)c1cnccn1,0,-,0,0,0
Cc1ccc2nc(SC(C)C(=O)N3CCCCC3)[nH]c2c1 (stereo unspecified),0,0,0,0,0
CCC(=O)N1[C@H](CO)[C@H](c2ccc(-c3ccccc3)cc2)[C@H]1CN(CC)C(C)=O,0,0,0,30,0
CS(=O)(=O)N1CCCCN2[C@@H](CO)[C@H](c3ccc(C#Cc4ccccn4)cc3)[C@@H]2C1,0,0,0,0,0
CCOC(=O)C1C(c2cccs2)NC(=O)NC1(O)C(F)(F)F (stereo unspecified),0,0,0,17,0
CNC(=S)N(CCc1c(C)[nH]c2ccc(F)cc12)Cc1ccco1,0,0,0,0,0
C[C@@H]1CN([C@H](C)CO)C(=O)c2cc(NC(=O)Nc3cccc4ccccc34)ccc2O[C@@H](C)CCCCO[C@H]1CN(C)S(=O)(=O)c1ccc(F)cc1,0,0,0,0,0
Cc1ccc(CN2CC(=O)N3[C@H](CO)[C@H](c4ccc(Br)cc4)[C@@H]3C2)cc1,0,0,0,0,0
CC(=O)c1c(C)[nH]c(C(=O)Nc2cccc(C)c2C)c1C,0,0,0,0,0
O=[N+]([O-])c1ccccc1-c1ccc(CN2CCN(c3ccccc3)CC2)o1,0,-36,0,0,0
CCC(=O)N1C[C@H]2[C@@H](c3ccccc31)[C@@H](CO)N2Cc1ccccc1F,0,0,0,0,0
